Source: PubChem BioAssay (several laboratories)
TDP2 absorb: human TDP2 enzyme inhibitors, primary screen, biochemical, epi absorbance, recombinant enzyme. hit rate 0.34% among 370,000. Tyrosyl-DNA phosphodiesterase 2 (Homo sapiens), O95551. T5PNP hydrolysis, p-nitrophenol absorbance 415 nm. inhibition, % at 12.8 µM;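 active means inhibition above the mean of all tested compounds plus 3 SD, set per campaign, cut at about 25% in these data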
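System – recombinant human TDP2 · Amount – 120 nM TDP2 per well · Buffer or medium – Mg2+-containing Tris-HCl buffer, pH 7.5 · Reagent – T5PNP substrate, 5 mM · Dosing – 12.8 µM single point, 1% DMSO · Incubation – 2 h at 37 °C · Measured by – epi absorbance · Read-out basis – percent inhibition · Benchmarks – high control without enzyme, low control DMSO plus TDP2 · Repeats – singlicate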
NSD2 HMT inh: NSD2 histone methyltransferase inhibitors, primary screen, biochemical, AlphaScreen, single concentration, set 2; Histone-lysine N-methyltransferase NSD2 (Homo sapiens), O96028; NSD2 peptide methylation, 120 min; inhibition, % at 12.5 µM; hit rate 0.54% among 310,000; AID 743445, 2014; in the data active means inhibition above about 50%
Casp6 inh: human caspase-6 inhibitors, primary screen, biochemical, VEID-R110 fluorescence, single point, set 2 | hit rate 0.53% among 350,000 | inhibition, % at 12.5 µM | AID 686996, 2013 | purified caspase-6, Z-VEID-R110 cleavage fluorescence;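 active means mean inhibition across replicates at least about 35%, with every replicate also reaching that limit, limit read from the data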
Target sequence (P55212 24-179 limits assumed): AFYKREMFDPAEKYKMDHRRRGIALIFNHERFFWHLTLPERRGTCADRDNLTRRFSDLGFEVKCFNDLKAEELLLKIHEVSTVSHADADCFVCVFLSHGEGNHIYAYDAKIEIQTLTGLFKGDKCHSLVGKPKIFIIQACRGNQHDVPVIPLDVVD
Target sequence (P55212 194-293 limits assumed): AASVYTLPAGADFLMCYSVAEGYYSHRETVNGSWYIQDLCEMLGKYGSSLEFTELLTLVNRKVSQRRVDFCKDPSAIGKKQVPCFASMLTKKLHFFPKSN
MBD2 DNA inh: inhibitors of MBD2 binding to methylated DNA, primary screen, biochemical, TR-FRET, DNA-binding domain, human | inhibition, % at 4.4 µM | MBD2 binding to methylated oligonucleotide | AID 686964, 2013 | Methyl-CpG-binding domain protein 2 (Homo sapiens), Q9UBB5 | hit rate 0.31% among 370,000; in the data active means inhibition above about 13%
Target sequence (Q9UBB5 whole entry, looked up, the tested form may be a part): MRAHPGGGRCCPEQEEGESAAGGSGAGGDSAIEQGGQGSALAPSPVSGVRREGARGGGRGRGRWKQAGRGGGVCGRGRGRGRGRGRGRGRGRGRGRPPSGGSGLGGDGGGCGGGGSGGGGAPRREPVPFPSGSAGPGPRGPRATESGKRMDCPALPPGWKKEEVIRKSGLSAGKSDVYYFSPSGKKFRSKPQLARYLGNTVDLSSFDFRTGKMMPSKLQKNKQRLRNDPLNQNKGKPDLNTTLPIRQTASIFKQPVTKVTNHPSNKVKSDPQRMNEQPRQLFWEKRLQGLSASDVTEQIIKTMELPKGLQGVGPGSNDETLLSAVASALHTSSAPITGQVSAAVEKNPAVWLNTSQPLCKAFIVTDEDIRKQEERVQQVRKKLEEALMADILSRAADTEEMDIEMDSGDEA
UHRF1 binding: UHRF1 methylated DNA binding inhibitors, primary screen, counter-screen for MBD2 inhibitor project, biochemical, TR-FRET, human UHRF1, single concentration. E3 ubiquitin-protein ligase UHRF1 (Homo sapiens), Q96T88. UHRF1 binding to methylated oligo. hit rate 0.75% among 370,000. inhibition, % at 4.4 µM; in the data active means inhibition above about 21%;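 further: UHRF1 SRA domain binding a hemimethylated CpG hairpin DNA probe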
LEDGF integ inh: blockers of LEDGF/p75-dependent integrase strand transfer – biochemical, TR-FRET, high throughput, primary screen; inhibition, % at 3.7 µM; hit rate 0.64% among 370,000; HIV-1 integrase (with human LEDGF/p75); TR-FRET IN-LEDGF/p75 DNA integration, Eu/Cy5; AID 743269, 2014;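 active means inhibition above the screen-wide mean plus 3 SD, cut at about 13% in these data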;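 further: signal is the Cy5 over europium emission ratio at 671 and 618 nm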
TDP2 inh conf: human TDP2 enzyme inhibitors, retest, confirmation, biochemical, epi absorbance, recombinant enzyme | shares compounds with TDP2 absorb | hit rate 22% among 1,100 | absorbance read-out | inhibition, % at 12.8 µM; in the data active means inhibition above about 25%
Each line names hits and unclear results; the compound was inactive in the other large screens (follow-up assays come after a bar, where shown). A selection: hits, their analogues and other compounds. The true share with any hit is near 1.8%.

COc1ccc(NC(=O)Nc2ccc3c(c2)C(=O)N([C@H](C)CO)C[C@H](C)[C@@H](CN(C)S(=O)(=O)c2ccccc2)OCCCC[C@H](C)O3)cc1	none (no result: TDP2 absorb, NSD2 HMT inh, MBD2 DNA inh, UHRF1 binding, LEDGF integ inh)
Cc1ccc(C(C)C)c(OCCCN2C(=O)NC(C)(C)C2=O)c1	none
CN(C)C(CNC(=O)c1ccc(NS(=O)(=O)c2ccc(F)cc2)cc1)c1ccco1 (stereo not drawn)	TDP2 absorb 27 | TDP2 inh conf inactive
O=C1NNC(c2ccccc2)=N/C1=C\c1ccccc1Cl	TDP2 absorb 56, NSD2 HMT inh 93 | TDP2 inh conf 62
CC(=O)NC1=NN(c2ccccc2)C(=O)C1	TDP2 absorb 55 (no result: Casp6 inh) | TDP2 inh conf inactive
CCCCn1c(N)c(N(CC(C)C)C(=O)c2cccc(OCc3ccccc3)c2)c(=O)[nH]c1=O	TDP2 absorb 25 | TDP2 inh conf inactive
COc1cc(C2C(C#N)=C(N)Oc3n[nH]c(-c4cccnc4)c32)ccc1OCC(N)=O (stereo not drawn)	TDP2 absorb 52 | TDP2 inh conf inactive
Oc1cc(O)c(CN2CCOCC2)cc1CN1CCOCC1	none
CC(=O)c1cccc(Nc2nc(-c3ccccc3)nc3ccccc23)c1	none
CCCCN(C(=O)CCC(=O)OCC(=O)NCc1ccccc1)c1c(N)n(CCC)c(=O)[nH]c1=O	none
Cc1ccc(S(=O)(=O)N[C@@H]2CC[C@@H](CC(=O)N3CCc4ccccc4C3)O[C@@H]2CO)cc1	none (no result: TDP2 absorb, NSD2 HMT inh, MBD2 DNA inh, UHRF1 binding, LEDGF integ inh)
NC(=O)C1CCCN(C(=O)CCCNC(=O)c2ccc(Cl)cc2)C1 (stereo not drawn)	TDP2 absorb 30 | TDP2 inh conf inactive
CC1CC(=O)C2=C(C1)OC(N)=C(C#N)C2c1coc2ccccc2c1=O (stereo not drawn)	TDP2 absorb 26 (no result: Casp6 inh) | TDP2 inh conf inactive
COc1ccc(C(=O)NC2CCN(C(=S)Nc3ccc(C)cc3)CC2)cc1	none
CCOC(=O)c1c(-c2ccc(Cl)cc2)csc1NC(=O)CNCc1ccco1	TDP2 absorb 32 | TDP2 inh conf inactive
CC(=O)n1c(-c2ccccc2)c(CO)c2ccccc21	none (no result: NSD2 HMT inh)
CN(C)c1cccc(C(=O)OCC(=O)NC2CCCC2)c1	TDP2 absorb 26 | TDP2 inh conf inactive
Cn1cccc1/C=C1\CC(C(C)(C)C)C/C(=C\c2cccn2C)C1=O (stereo not drawn)	none (no result: Casp6 inh)
CN1C(=O)c2cccc(N(C)C)c2C1=O	none
COc1cc(/C=C2/SC(=S)N(CC(=O)O)C2=O)ccc1OC(=O)c1cccs1	none
COc1ccc(CN2CCCC(C(=O)N3CCCC3)C2)c(OC)c1 (stereo not drawn)	TDP2 absorb 31 | TDP2 inh conf inactive
CN(C)CCOC(=O)c1ccc2[nH]c3c(c2c1)CSCC3	TDP2 absorb 25 | TDP2 inh conf inactive
C[C@H](CO)N1C[C@H](C)[C@H](CN(C)CC2CCCCC2)Oc2c(NC(=O)C3CC3)cccc2C1=O	none (no result: TDP2 absorb, NSD2 HMT inh, MBD2 DNA inh, UHRF1 binding, LEDGF integ inh)
Cc1oc2ccc(O)cc2c1C(=O)c1ccc([N+](=O)[O-])cc1	none
Cc1nn(-c2ccccc2)c2c1C(c1ccc([N+](=O)[O-])cc1)C(C#N)=C(N)O2 (stereo not drawn)	TDP2 absorb 62 | TDP2 inh conf inactive
OCCNc1c2ccccc2nc2c(F)c(F)c(F)c(F)c12	none (no result: Casp6 inh)
CC1=NN(c2ccccc2)C(=O)C1=C(C)C	TDP2 absorb 37 | TDP2 inh conf inactive
COC1=C(Nc2ccc(OC)cc2)C(=O)C(OC)=C(Nc2ccc(OC)cc2)C1=O	none
CC(C)NC(=O)Nc1ccc2c(c1)C(=O)N([C@H](C)CO)C[C@@H](C)[C@H](CN(C)Cc1ccc(-c3ccccc3)cc1)O2	none (no result: TDP2 absorb, NSD2 HMT inh, MBD2 DNA inh, UHRF1 binding, LEDGF integ inh)
C[C@H]1CCCCO[C@H](CN(C)C(=O)Nc2ccc(C(F)(F)F)cc2)[C@@H](C)CN([C@@H](C)CO)C(=O)c2cc(NC(=O)C3CCCCC3)ccc2O1	none (no result: TDP2 absorb, NSD2 HMT inh, MBD2 DNA inh, UHRF1 binding, LEDGF integ inh)
Cc1cc(C)c(OCCN2C(=O)NC(C)(C)C2=O)c(Cl)c1	none (no result: Casp6 inh)
CCCC(=O)Nc1ccc2c(c1)OC[C@@H](C)N(Cc1cccc(F)c1)C[C@H](C)[C@@H](OC)CN(C)C2=O	none (no result: TDP2 absorb, NSD2 HMT inh, MBD2 DNA inh, UHRF1 binding, LEDGF integ inh)
Cc1ccc([N+](=O)[O-])cc1S(=O)(=O)NCC1COc2ccccc2O1 (stereo not drawn)	TDP2 absorb 45 | TDP2 inh conf inactive
COc1cc(C(=O)N2CCN(C3CCCCC3)CC2)cc(OC)c1OC	TDP2 absorb 25 | TDP2 inh conf inactive
Cc1nn(-c2cccc(Cl)c2)c2c1C(c1cccnc1)C(C#N)=C(N)O2 (stereo not drawn)	TDP2 absorb 60 (no result: Casp6 inh) | TDP2 inh conf inactive
N#Cc1c(SCC(=O)Nc2nc3ccc(Br)cc3s2)sc2c(O)cc(=O)[nH]c12	none (no result: NSD2 HMT inh)
COc1ccccc1CN1CCN(Cc2ccco2)CC1	TDP2 absorb 28 | TDP2 inh conf inactive
O=C(NCCCN1CCOCC1)c1ccc2c(c1)N(Cc1ccc(Cl)cc1)C(=O)c1ccccc1S2=O (stereo not drawn)	TDP2 absorb 53 | TDP2 inh conf inactive
O=C(NC1C(=O)NNC1c1ccccc1)c1ccc(F)cc1 (stereo not drawn)	TDP2 absorb 26 (no result: Casp6 inh) | TDP2 inh conf inactive
COC(=O)c1cccc(NC(=O)c2cc3ccccc3o2)c1	none
Cc1ccc(S(=O)(=O)N2CCN(C(=O)c3ccc4c(c3)OCO4)CC2)cc1	none
COc1cccc(/C=N/Nc2cc(Cl)nc(C)n2)c1O	none
O=C(O)[C@@H]1CCCN1C(=O)CCc1c[nH]c2ccccc12	TDP2 absorb 25 | TDP2 inh conf inactive
